# Screens from PubChem.
# FLuc stim CS = affects firefly luciferase, flagging false hits in luciferase stimulation screens. P08659. ATPlite luciferase biochemical, luminescence, 10 min; 0 = ATP-free wells, 1 = DMSO control. activation factor at 10 µM. 200,000 tested, under 10 active. AID 1027;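 active = luciferase activation factor, scaled between plate controls, of at least 2 with compound at 10 µM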
# Target sequence (P08659 whole entry, looked up): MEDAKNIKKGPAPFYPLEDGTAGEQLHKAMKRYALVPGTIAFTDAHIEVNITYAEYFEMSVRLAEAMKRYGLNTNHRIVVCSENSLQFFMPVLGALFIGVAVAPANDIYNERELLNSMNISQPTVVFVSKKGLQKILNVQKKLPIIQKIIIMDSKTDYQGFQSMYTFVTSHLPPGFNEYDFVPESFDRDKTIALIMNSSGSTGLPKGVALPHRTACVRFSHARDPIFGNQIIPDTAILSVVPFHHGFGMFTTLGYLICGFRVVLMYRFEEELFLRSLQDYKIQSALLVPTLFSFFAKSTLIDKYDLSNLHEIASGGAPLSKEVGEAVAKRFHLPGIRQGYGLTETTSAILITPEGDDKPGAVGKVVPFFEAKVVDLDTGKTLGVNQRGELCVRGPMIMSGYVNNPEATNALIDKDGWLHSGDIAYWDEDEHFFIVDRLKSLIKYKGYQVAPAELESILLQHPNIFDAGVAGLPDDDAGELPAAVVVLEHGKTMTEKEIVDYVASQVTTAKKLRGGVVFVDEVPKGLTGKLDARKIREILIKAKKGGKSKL
#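 System: luciferase plus luciferin reagent, cell-free; medium: PBS as buffer for the ATP substrate; dosing: test compounds dosed from 2 mM stocks in 100% DMSO; timing: 10 min post-reagent at room temperature; measured by: luminescence measurement of luciferase light output; evaluation: luciferase activation, seen as luminescence increase over controls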
# FLuc inhib CS = Photinus pyralis luciferase inhibition counter-screen. 200,000 tested, 1.5% active. P08659. AID 1006. inhibition, % at 10 µM. ATPLite firefly luciferase biochemical luminescence, 10 min;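 active = inhibition above about 50% when tested at 10 µM, limit read from the data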
# STAT1 act = increases IFN-gamma driven STAT1 reporter signal. NIH 3T3 STAT1-luciferase reporter, luminescence; 100% = IFN-gamma alone, no compound. activation (% of control), % at 5.5 µM. 200,000 tested, 2.6% active. AID 932;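 active = activation above the screen-wide mean activation plus 3 SD, cut at about 130% in these data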;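 note: raw ratio to IFN-gamma control signal so 100% means no change and 0% no light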
# STAT3 activator = activators of IL-6 induced STAT3 signaling; 190,000 tested, 0.91% active; U3A cells, IL-6 STAT3-luciferase reporter, luminescence; 100% = signal with IL-6 EC80 alone; activation (% of control), % at 5.6 µM;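 active = activation above the screen-wide mean of compound activation plus 3 SD, cut at about 130% in these data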;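 note: 0% = background luminescence of wells with medium and substrate only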
#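 Material: human U3A cells carrying STAT3-luciferase construct. Measured by: reporter luminescence signal. Timing: compound 1 h, then IL-6 6 h at 37 °C.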
# STAT1 blocker = reduces IFN-gamma driven STAT1 reporter signal. inhibition, % at 5.5 µM. NIH 3T3 STAT1-luciferase reporter, luminescence. 200,000 tested, 0.35% active;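 active = inhibition above a set limit, the mean inhibition across all tested compounds plus 3 SD, cut at about 34% in these data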;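 note: 0% = IFN-gamma with DMSO and 100% = IFN-gamma with 300 µM nifuroxazide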
# STAT3 blocker = STAT3 signaling inhibition | U3A cells, IL-6 STAT3-luciferase reporter, luminescence; host cell line lacks STAT1 | inhibition, % at 5.5 µM | 190,000 tested, 0.89% active;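 active = inhibition above the mean inhibition across all screened compounds plus 3 SD, cut at about 44% in these data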;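 note: 0% = DMSO only wells and 100% = 100 µM nifuroxazide control wells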
# STAT1 activ conf = STAT1 activation, confirmation assay; shares compounds with STAT1 act; NIH 3T3 STAT1-luciferase reporter, IFN-gamma potentiation, luminescence; 100% = IFN-gamma EC80 alone, no compound; activation (% of control), % at 5.7 µM; 1,200 tested, 97% active; AID 1262;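 active = activation above a set limit carried over from the earlier primary STAT1 screen, cut at about 140% in these data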;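 note: simple ratio to median IFN-gamma plus DMSO wells so 0% means no light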
# NFkB act = activates NF-kappaB, counter-screen to STAT1 activators | shares compounds with STAT1 act | HEK293T NF-kB luciferase reporter, TNF-alpha stimulated, luminescence; 100% = TNF-alpha with vehicle only | activation (% of control), % at 5.7 µM | 1,200 tested, 43% active | AID 1306;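 active = activation above the mean of solvent-only control wells plus 3 SD, set per campaign, cut at about 130% in these data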;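 note: TNF-alpha given at a submaximal dose yielding about 80% of full reporter signal; values are well signal over median control so 100% means no change and 0% no light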
# STAT3 act 2 = counter-screen for STAT1 activators: human STAT3 activation. shares compounds with STAT1 act. U3A cells STAT3-luciferase reporter, IL-6, luminescence; cells lack STAT1; 100 = IL-6 alone, no compound effect. 1,200 tested, 46% active. activation (% of control), % at 5.7 µM;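 active = activation above the solvent-only control well mean plus 3 SD, set per plate batch, cut at about 110% in these data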;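 note: 0% = no luminescence and 100% = median IL-6 plus DMSO wells; higher means more STAT3 reporter activation so hits are non-selective activators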
# * = called active by the depositor; x = not tested or not shown. Sampled rows, rich in hits. Any-hit rate of the full collection: about 4.9%.
SMILES,FLuc stim CS,FLuc inhib CS,STAT1 act,STAT3 activator,STAT1 blocker,STAT3 blocker,STAT1 activ conf,NFkB act,STAT3 act 2
CCc1ccc(NC(=O)c2cnn(-c3ccccc3)c2C)cc1,0.7,29,185*,78,-97,28,252*,114,87
CCN1C(=C2C(=O)c3ccccc3C2=O)C=Cc2ccccc21,0.9,5,111,104,-10,-4,x,x,x
COc1ccc(NC(=O)c2ccc(OC(F)F)cc2)cc1Cl,0.5,52*,166*,105,-75,-4,181*,129,103
COc1ccc2nc3oc(C(=O)N4CCCCC4)cc3cc2c1,0.7,27,179*,86,-86,20,206*,136*,107
O=C(CCS(=O)(=O)c1cc(Br)cc2c1N(C(=O)C1CC1)CC2)N1CCN(c2ccccn2)CC1,1.1,-7,95,98,5,3,x,x,x
COc1ccccc1Nc1nc(-c2cccs2)cs1,0.9,6,171*,131,-77,-32,203*,143*,165*
O=C1c2ccccc2NC(c2cnc3ccccc3n2)N1O (stereo not given),0.7,34,159*,66,-65,40,209*,114,90
CCOC(=O)C1CCN(c2ccc([N+](=O)[O-])c(C(C)=O)c2)CC1,1,-1,90,96,10,9,x,x,x
Brc1ccc(-c2nnc(-c3ccco3)o2)cc1,0.8,19,155*,91,-60,15,181*,130,100
O=C(Nc1ccc2c(c1)CCC2)c1cccc(F)c1,0.6,41,162*,97,-70,4,202*,131,102
Cc1cc(/C=C(\C#N)C(=O)Nc2ccccc2F)c(C)[nH]1,0.8,15,172*,98,-79,7,235*,141*,116*
Clc1cccc(-c2cc3nc4c(c(NCc5ccco5)n3n2)CCCC4)c1,0.9,6,154*,93,-59,14,242*,145*,113*
CCc1ccc(NC(=O)C(=S)NC2CCCCC2)cc1,0.9,10,160*,98,-67,13,200*,144*,113*
Cc1cc(Nc2ccc(F)cc2F)n2nc(C)nc2n1,1,0,96,105,5,-5,x,x,x
Cc1ccc(N(CC(=O)NC(C)(C)C)C(=O)CS(=O)CC(=O)Nc2ccc3c(c2)OCO3)cc1 (stereo not given),1,0,100,101,-1,1,x,x,x
Cc1nc2ccc3nc(NC(=O)C4COc5ccccc5O4)sc3c2s1 (stereo not given),1,-4,97,88,4,14,x,x,x
Cc1cc(C)cc(NC(=O)c2cnn(-c3ccccc3)c2C2CCNCC2)c1,1,-2,101,100,0,6,x,x,x
Cc1cc(/C=C2/NC(=O)N(Cc3ccccc3F)C2=O)c(C)n1C(C)C,1,2,100,101,0,-2,x,x,x
Cn1nnc2cc(C(=O)Nc3ccc4ccccc4c3)ccc21,0.8,18,154*,76,-61,31,242*,138*,98
CC(C(=O)OCC(=O)Nc1cccc(S(=O)(=O)N2CCOCC2)c1)N1C(=O)c2ccccc2C1=O (stereo not given),1,-4,102,113,-5,-5,x,x,x
O=C(O)c1ccc(N/N=C/c2ccc(F)c(F)c2)cc1,0.9,9,162*,109,-68,-16,211*,101,129*
